# Measured values as given in ChEMBL document CHEMBL1142170, “Mechanism of activation of beta-D-2'-deoxy-2'-fluoro-2'-c-methylcytidine and inhibition of hepatitis C virus NS5B RNA polymerase” (Antimicrob Agents Chemother, 2007).
# What was measured:
# [1] = Inhibition of HCV NS5B RNA polymerase S282T mutant assessed as incorporation of 32P-UMP into RNA; set-up: species or system Hepacivirus hominis
# In short: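 Purified 21-aa C-terminally truncated NS5B (S282T; wild type for comparison) on minus-IRES template, run in 50 mM HEPES pH 7.5 with 1 mM MgCl2, 0.75 mM MnCl2, 2 mM DTT and [α-32P]UTP at 27°C. Natural substrate and inhibitor were both varied against fixed remaining NTPs (UTP 10 μM, others 100 μM). Product was membrane-captured and counted. Ki was obtained by fitting a competitive inhibition equation.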
# [2] = Inhibition of HCV NS5B RNA polymerase assessed as incorporation of 32P-UMP into RNA; set-up: species or system Hepacivirus hominis
# In short: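 Steady-state Ki against truncated NS5B (wild-type and S282T) on minus IRES template, 27°C, HEPES pH 7.5 with Mg2+/Mn2+/DTT and [α-32P]UTP. For ATP analog, UTP 10, GTP and CTP 100 μM, ATP and inhibitor varied. For CTP analogs, UTP 10, ATP and GTP 100 μM, CTP and inhibitor varied. Membrane-bound product counted, rates fit to competitive inhibition.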
Compound,Ki [1] [µM],Ki [2] [µM]
C[C@@]1(F)[C@H](O)[C@@H](COP(=O)(O)OP(=O)(O)OP(=O)(O)O)O[C@H]1n1ccc(N)nc1=O [PSI-6130-TP],2.5,4.3
C[C@@]1(O)[C@H](O)[C@@H](COP(=O)(O)OP(=O)(O)OP(=O)(O)O)O[C@H]1n1cnc2c(N)ncnc21,21.8,1.5
C[C@@]1(O)[C@H](O)[C@@H](COP(=O)(O)OP(=O)(O)OP(=O)(O)O)O[C@H]1n1ccc(N)nc1=O [2'-C-METHYLCYTIDINE TRIPHOSPHATE],3.8,1.6
